Series [1] has as its system Mus musculus. Kind of series: Depression of forced motor activity in Swiss-Webster mouse at 50 mg/kg, ip after 30 mins by rotarod test relative to control. In kind it is functional. The note with it: route intraperitoneal. The essentials: (§1)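 Mice were dosed ip with vehicle or compound dissolved in a minimum of 1.5 M NaH2PO4 and diluted with water. On the rotarod, speed was 4 rpm for 30 sec, then 6 rpm for 30 sec, then increased every 30 sec up to a maximum of 50 rpm until the fall. Each mouse had four trials, two per day on two consecutive days, spaced 4–6 hr apart. The fourth trial was run 30 min after dosing. The read-out was trial time (sec) as % of control, with significance by Student's t test (p < 0.05).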
A general note: Falling from the rotarod earlier than controls is read as motor impairment.

Series [2] concerns Mus musculus. Put plainly: Depression of forced motor activity in Swiss-Webster mouse at 12.5 mg/kg, ip after 30 mins by rotarod test relative to control. The note with it: route intraperitoneal. In kind it is functional. The gist of the method: as §1
Series [3] relates to Mus musculus. Kind of series: Depression of spontaneous motor activity in ip dosed Swiss-Webster mouse by photocell cage test relative to control. In kind it is functional, organism-based. The essentials:
(§2)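 Compound was dissolved in minimal 1.5 M NaH2PO4, diluted with water and given ip. Two mice given the same dose went into each of three photocell actophotometer cages 10 min after the rotarod test started. Counts were taken over 15 min, starting 5 min after placement. A factorial design across cages cancelled differences between units. Results were given as % of control, with significance by Student's t test (p < 0.05).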

Series [4] concerns Mus musculus. Kind of series: Depression of forced motor activity in Swiss-Webster mouse at 25 mg/kg, ip after 30 mins by rotarod test relative to control. In kind it is functional. The note with it: route intraperitoneal. The gist of the method: as §1
Series [5] can be described thus: Acute toxicity in ip dosed Swiss-Webster mouse administered as single dose after 7 days. The note with it: in vivo. In kind it is organism-based. The essentials: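 Mice given a single ip dose at each of four dose levels; lethality followed over 7 days; LD50 with 95% confidence limits estimated by the method of Weil. Compounds dissolved in minimal 1.5 M NaH2PO4, diluted with water; haloperidol in minimal 50% (w/v) tartaric acid-water.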

Series [6] has as its system Mus musculus. Kind of series: Depression of spontaneous motor activity in Swiss-Webster mouse at 25 mg/kg, ip by photocell cage test relative to control. In kind it is functional. The note with it: route intraperitoneal. The essentials:
as §2

Series [7] deals with Mus musculus. Put plainly: Depression of spontaneous motor activity in Swiss-Webster mouse at 50 mg/kg, ip by photocell cage test relative to control. Format: functional. The note with it: route intraperitoneal. The gist of the method:
as §2

For series [8], the system named is Mus musculus. Kind of series: Depression of spontaneous motor activity in Swiss-Webster mouse at 12.5 mg/kg, ip by photocell cage test relative to control. Format: functional. The note with it: route intraperitoneal. The essentials:
as §2

Series [9] has as its system Rattus norvegicus. Put plainly: Reduction in respiratory rate in Wistar rat at 50 mg/kg, ip. In kind it is functional, organism-based. Details: dose 50 mg/kg. The gist of the method:
(§3)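 Male Wistar rats (175–225 g) dosed ip (vehicle dilute NaH2PO4 in water). Gross behaviour observed; respiratory rate, heart rate, rectal temperature and pupil size measured. Three treated rats per dose compared with one control.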

Series [10] concerns Rattus norvegicus. Kind of series: Depression of motor activity in Wistar rat at 50 mg/kg, ip after 1 to 5 hrs. Set-up: dose 50 mg/kg. Format: functional, organism-based. The gist of the method:
as §3

The test system of series [11] is Mus musculus. Put plainly: Depression of forced motor activity in Swiss-Webster mouse at 100 mg/kg, ip after 30 mins by rotarod test relative to control. Format: functional. The note with it: route intraperitoneal. The gist of the method: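 Rotarod in mice: rod at 4 rpm for 30 sec, 6 rpm next 30 sec, then stepped up every 30 sec (max 50 rpm) until fall. Six mice at a time, four trials (two per day, 4–6 hr apart, two consecutive days); vehicle or compound ip 30 min before fourth trial. Time on rod as % of control; Student's t test, p < 0.05.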

In series [12] the test system is Mus musculus. Put plainly: Depression of spontaneous motor activity in Swiss-Webster mouse at 100 mg/kg, ip by photocell cage test relative to control. Format: functional. The note with it: route intraperitoneal. The essentials: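 Spontaneous activity in three photocell cages: two mice given the same ip dose placed per cage 10 min after rotarod start; 15-min count begun 5 min after placement. Each dose run in factorial design across all three cages to offset unit sensitivity. Counts expressed as % of control; Student's t test, p < 0.05.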

The subject of series [13] is Rattus norvegicus. Kind of series: Reduction in body temperature in Wistar rat at 50 mg/kg, ip relative to control. In kind it is functional. The note with it: route intraperitoneal. The gist of the method:
as §3

In series [14] the test system is Rattus norvegicus. Kind of series: Reduction in heart rate in Wistar rat at 50 mg/kg, ip. Format: functional, organism-based. Details: dose 50 mg/kg. The essentials:
as §3

The subject of series [15] is Mus musculus. Kind of series: Depression of forced motor activity in ip dosed Swiss-Webster mouse after 30 mins by rotarod test relative to control. In kind it is functional, organism-based. The gist of the method: as §1
Series [16] concerns Rattus norvegicus. Put plainly: Reduction in ptosis in Wistar rat at 50 mg/kg, ip after 1 to 5 hrs. Details: dose 50 mg/kg. Format: functional, organism-based. The gist of the method:
as §3

Series [17] has as its system Rattus norvegicus. Put plainly: Increase in pupil size in Wistar rat at 50 mg/kg, ip. In kind it is functional, organism-based. Set-up: dose 50 mg/kg. The essentials:
as §3

SMILES strings stand for the structures. Activity calls are given as the source filed them. The calls are words filed in the database; no cut-off is given here.

As usually defined, the LD50 is the dose at which mortality reaches 50%. Low readings indicate greater toxicity, high ones lower toxicity. For the compound `O[C@]1(c2ccc(C(F)(F)F)cc2)CCN2CCCCC2C1` (single isomer, unassigned), the Activity in the series on Mus musculus [1] is 31.5%; in the series on Mus musculus [2], 115.2%; with Mus musculus [3], “Dose-dependent effect”; in the series with Mus musculus [4] it was 100.6%; in the series on Mus musculus [6], 39.3%; in the series on Mus musculus [7] it was 17.5%. Also, the Activity with Mus musculus [8] worked out at 90%. The 50% lethal dose (LD50) at 168 h in series [5] worked out at 125 mg/kg.

For `O[C@]1(c2ccc(Cl)cc2)CCN2CCCCC2C1` (stereo partly drawn), the Activity is 26.7% in the series with Mus musculus [1]; 9.7% in the series with Mus musculus [11]; 2.6% with Mus musculus [12]; “Dose-dependent effect” with Mus musculus [3]; 71.3% in the series with Mus musculus [4]; “Dose-dependent effect” in the series on Mus musculus [15]. Moreover, the Activity in the series on Mus musculus [6] came out at 19.4%; in the series on Mus musculus [7], 18.1%. For the same compound, the outcome in the series with Rattus norvegicus [9], with Rattus norvegicus [10], in the series on Rattus norvegicus [14], in the series with Rattus norvegicus [16] and with Rattus norvegicus [17] was Active. Further, the T with Rattus norvegicus [13] was 1 °C. Moreover, the LD50 at 168 h in series [5] turned out to be 229 mg/kg.

`O[C@]1(c2cccc(Cl)c2)CCN2CCCCC2C1` (single isomer, unassigned): the Activity is 34.3% with Mus musculus [1]; 88.6% in the series on Mus musculus [2]; 83.6% in the series on Mus musculus [4]; 89.9% in the series on Mus musculus [6]; 74.3% in the series on Mus musculus [7]. For the same compound, the LD50 at 168 h in [5] is 134 mg/kg.

Regarding `O[C@@]1(c2cccc(C(F)(F)F)c2)CCN2CCCCC2C1` (single isomer, unassigned), the Activity in the series on Mus musculus [1] is reported as 100.5%; in the series with Mus musculus [11], 29.6%; in the series on Mus musculus [12], 5.5%; with Mus musculus [4] it was 97.9%; with Mus musculus [6] it was 119%; in the series with Mus musculus [7], 111%. The compound also came in with a 50% lethal dose (LD50) at 168 h in series [5] of 262 mg/kg.

`O[C@@]1(c2ccc(C(F)(F)F)cc2)CCN2CCCCC2C1` (single isomer, unassigned): the Activity in the series with Mus musculus [1] turned out to be 83.5%; in the series on Mus musculus [2], 99.3%; in the series with Mus musculus [4], 92.3%; in the series with Mus musculus [6], 82.7%; with Mus musculus [7], 45.2%; in the series on Mus musculus [8] it was 49.7%. Moreover, the 50% lethal dose (LD50) at 168 h in [5] amounted to 130 mg/kg.

The record behind these values is ChEMBL document CHEMBL3272008, “Synthesis and biological actions of 2-substituted quinolizidines” (J Med Chem, 1976).
